According to paper PMC4703045 (Chemistry & biology, 2015):

Experiments:
KCa1.1 channel = KCa1.1 channel open probability; type: biochemical, rat; conditions: 500 nM Ca2+
In short: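 Inside-out patches excised from enzymatically dispersed cerebral artery smooth muscle cells. Bath (cytosolic face), mM: 140 KCl, 2 MgCl2, 0.1 Mg-ATP, 10 HEPES pH 7.3, 3 EGTA, CaCl2 to 500 nM. Pipette, mM: 120 NaCl, 20 KCl, 2 MgCl2, 1 CaCl2, 10 HEPES pH 7.4. […] NPo normalised to control patches; mean ± SEM.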

PKG Iβ = PKG Iβ kinase activation assay; type: biochemical; conditions: Ni-IMAC-purified PKG Iβ, over basal activity (Figure S1B)
[1] = tested on: endothelium-denuded posterior cerebral arteries; type: cell-based, rat; conditions: paxilline 1 µM; endothelium-denuded control PCAs without S1.5
[2] = tested on: posterior cerebral arteries with intact endothelium; type: cell-based, rat; conditions: control PCAs with intact endothelium, without S1.5
PKG Iα = target: T1, PKG Iα (Bos taurus, UniProt P00516); assay: PKG Iα kinase activation, γ32P-ATP incorporation assay with W15 substrate; type: biochemical; conditions: for activation of PKG Iα (in words): absence of cGMP, 15 min pre-incubation at 30°C
T1 sequence (P00516 1-671): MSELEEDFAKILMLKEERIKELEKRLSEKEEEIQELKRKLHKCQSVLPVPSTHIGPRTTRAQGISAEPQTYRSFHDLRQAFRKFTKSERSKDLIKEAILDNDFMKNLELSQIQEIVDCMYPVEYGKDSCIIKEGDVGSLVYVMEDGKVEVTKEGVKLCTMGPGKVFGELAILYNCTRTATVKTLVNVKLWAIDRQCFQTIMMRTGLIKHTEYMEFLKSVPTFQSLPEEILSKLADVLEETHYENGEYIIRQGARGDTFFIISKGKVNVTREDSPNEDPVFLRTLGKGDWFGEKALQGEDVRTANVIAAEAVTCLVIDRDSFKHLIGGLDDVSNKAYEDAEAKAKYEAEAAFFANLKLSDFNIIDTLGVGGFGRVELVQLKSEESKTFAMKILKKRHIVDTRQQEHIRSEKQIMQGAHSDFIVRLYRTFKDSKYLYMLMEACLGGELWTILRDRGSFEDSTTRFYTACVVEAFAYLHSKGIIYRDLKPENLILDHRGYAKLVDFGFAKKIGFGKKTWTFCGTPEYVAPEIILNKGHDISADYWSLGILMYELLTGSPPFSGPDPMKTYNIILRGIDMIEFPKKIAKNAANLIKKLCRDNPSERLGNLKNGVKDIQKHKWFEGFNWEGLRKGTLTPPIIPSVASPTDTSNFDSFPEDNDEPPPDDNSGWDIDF

[3] = Secondary structure by circular dichroism spectroscopy; type: physicochemical; conditions: 10 µM peptide in 10 mM PBS pH=7.4, 22°C, 260 to 190 nm
In short: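 CD spectra at 22°C in a 2 mm cuvette, with 10 µM peptide in 10 mM PBS pH 7.4. Scanned 260–190 nm at 0.5 nm intervals with 2 s integration and 100 nm/min. Ten accumulations were averaged per peptide, and output was given as mean residue ellipticity (mdeg × cm2/dmol × residue).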

[4] = target: cGMP-dependent protein kinase Iα (UniProt P00516)
[5] = target: cGMP-dependent protein kinase Iα (UniProt P00516); remark: listed apart in the source

For `Nc1nc2c(ncn2[C@@H]2O[C@@H]3COP(=O)(O)O[C@H]3[C@H]2O)c(=O)[nH]1` [cGMP, cyclic guanosine-3’,5’-monophosphate], which “change in KCa1.1 open probability (NPo)” value (KCa1.1 channel; 50 nM cGMP with recombinant PKG Iα in bath solution) is on record?
The value was “no significant change”.

What about the “increase of KCa1.1 NPo above the control” value (KCa1.1 channel; 5 µM cGMP (saturating) with PKG Iα, p<0.002) of the same molecule?
The value was “eight”.

And the “increase in activity under saturating quantities of cGMP” value (PKG Iβ)?
The value was 15 fold.

For `CC(C)(O)[C@H]1O[C@H]2CC[C@@]3(C)[C@@](O)(CC[C@H]4Cc5c([nH]c6ccccc56)[C@@]43C)C2=CC1=O` [paxilline], which “additional constriction on paxilline in control arteries” value [1] is on record?
Its value is 5%.

And the “paxilline-induced constriction in control arteries” value [2]?
Its value is 4%.

With Ac-AEAKAKYEAEAAFFANLKLSD-NH2 [S1.11] as the molecule, how does the “activation of PKG Iα (in words)” value (PKG Iα) read?
Its value is “complete loss of activity”.

With “Ac-ALKSENYADKVEFKDAKYEASALANEFADA-NH2 [S1.7]” as the molecule, how does the “activation of PKG Iα (in words)” value (PKG Iα) read?
The value was “did not activate the kinase”.

What about the “helicity (secondary structure by CD)” value [3] of the same molecule?
Its value is “found to not be helical”.

For Ac-DAEAKAKYEAEAAFFANLKLSD-NH2 [S1.10], which EC50 (PKG Iα) is on record?
The EC50 was 45 ± 4 µM.

What does the source list for Ac-DVSNKAYEDAEAKAKYEAEAA-NH2 [S1.3]?
activation of PKG Iα (in words) (PKG Iα): completely abolished kinase activity; helicity (secondary structure by CD) [3]: helicity was compromised but not completely lost

Which “activation of PKG Iα (in words)” value (PKG Iα) does the source give for “Ac-DVSNKAYEDAEAKAKYEAEAAAAANLKLSD-NH2 [S1.6]” here?
Its value is “equivalent to removal of the entire knob”.

And the “helicity (secondary structure by CD)” value [3]?
The value was “increased degree of helicity”.

Which EC50 (PKG Iα) does the source give for “Ac-DVSNKAYEDAEAKAKYEAEAAFFANLK-NH2 [S1.2]” here?
The EC50 was 35 ± 4 µM.

What does the source list for “Ac-DVSNKAYEDAEAKAKYEAEAAFFANLKLSD-NH2 [S1.1]”?
EC50 (PKG Iα): 35 ± 4 µM; activation of PKG Iα (in words) (PKG Iα): robust and cooperative activation; effect on KM for the substrate peptide W15 (PKG Iα; control experiment (Figure S4)): did not affect the KM; increase of KCa1.1 channel activity (NPo) versus control (KCa1.1 channel; 100 µM peptide pre-incubated with PKG Iα, +10mV, p<0.05): 6 fold

With Ac-EDAEAKAKYEAEAAFFANLKLSD-NH2 [S1.9] as the molecule, how does the EC50 (PKG Iα) read?
The EC50 was 43 ± 5 µM.

With “Ac-NKAYEDAEAKAKYEAEAAFFANLKLSD-NH2 [S1.4]” as the molecule, how does the EC50 (PKG Iα) read?
The EC50 was 12 ± 1 µM.

For Ac-NKAYEDAEAKAKYEAEAAFFANLKLSD-NH2 [S1.4], which maximal velocity of PKG Iα kinase activity with the peptide [4] is on record?
Its maximal velocity of PKG Iα kinase activity with the peptide is 80%.

Which maximal efficacy of activation of PKG Iα kinase activity [5] does the source give for Ac-DVSNKAYEDAEAKAKYEAEAAFFANLK-NH2 [S1.2] here?
Its maximal efficacy of activation of PKG Iα kinase activity is 60 % of maximum.
